The list is not random: actives were taken first. Their share in the collection is about 2.2%.
NR2E3 ag-1 – inhibitors of NR2E3-RetCOR corepressor binding, primary screen, NR2E3 agonist project, biochemical, TR-FRET, GST-NR2E3, biotin-RetCOR; Photoreceptor-specific nuclear receptor (Homo sapiens), Q9Y5X4; 1536-well; inhibition of corepressor binding, % at 4.78 µM; 320,000 compounds, 0.12% hits;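 active = percent inhibition above the cutoff of mean plus 3 SD of all tested compounds, set per screening campaign, cut at about 20% in these data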
Target sequence (Q9Y5X4 whole entry, looked up): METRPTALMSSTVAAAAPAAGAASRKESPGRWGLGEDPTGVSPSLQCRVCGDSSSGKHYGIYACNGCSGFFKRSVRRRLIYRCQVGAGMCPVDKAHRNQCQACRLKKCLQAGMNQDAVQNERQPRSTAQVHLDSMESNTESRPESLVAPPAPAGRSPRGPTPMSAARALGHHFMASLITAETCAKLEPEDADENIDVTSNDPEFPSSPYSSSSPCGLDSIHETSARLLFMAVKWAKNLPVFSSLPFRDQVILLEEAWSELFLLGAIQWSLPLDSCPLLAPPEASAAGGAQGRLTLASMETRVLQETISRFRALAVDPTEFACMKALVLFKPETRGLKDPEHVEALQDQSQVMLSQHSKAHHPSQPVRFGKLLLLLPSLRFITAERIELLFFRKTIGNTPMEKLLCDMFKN
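Material: NR2E3–RetCOR corepressor complex / Incubation: Compound–protein incubation for 5 h at 4 °C / Dosing: compound at 4.8 µM, single dose / Detection: time-resolved FRET / Benchmarks: high control biotin, low control 0.6% DMSO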
HIV Env fusion – inhibitors of HIV-1 Env-driven cell-cell fusion, primary screen, HeLa-JRFL effector, CEM21 target cells, luciferase; inhibition, % at 12.3 µM; 360,000 compounds, 1.1% hits;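 active = mean replicate inhibition score of at least 50 and every replicate individually at or above 50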
V-ATPase pHluor – regulators of yeast V-ATPase proton pumping, primary screen, pHLuorin cytosolic pH fluorescence; AID 504577, 2011; response, % at 10 µM; S. cerevisiae; 350,000 compounds, 0.37% hits; in the data active = response mostly above about 7.3%, no sharp cut-off; inactive = mostly below about 5.4%; note: actives read high
GalR3 antagonist – GalR3 antagonists in HEK293 cells, primary screen, cell-based, fluorescence readout | Galanin receptor type 3 (Homo sapiens), O60755 | HEK293 GalR3-CNG cAMP membrane potential fluorescence; galR3 body fused to GalR1 C-terminus | inhibition, % at 3 µM | 360,000 compounds, 0.44% hits;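 active = inhibition above the screen-wide average plus 3 SD, cut at about 13% in these data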;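 note: forskolin and galanin both at EC90 stimulate the cells; cAMP rise reported by CNG channel membrane potential dye signal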
GAA850 FXN act – FXN promoter activators, primary screen, cell-based, luciferase luminescence, HEK293 lucGAA850. HEK293 lucGAA850 FXN promoter luciferase reporter, 24 h; percent of 10 µM SAHA response. activation, % at 6 µM. 360,000 compounds, 0.56% hits. AID 540364, 2011;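 active = activation above the average of all compounds screened plus 3 SD, cutoff fixed separately per campaign, cut at about 7.5% in these data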
NR2E3 ag-2 – NR2E3 agonists in two-hybrid cells, primary screen, cell-based, luminescence, CHO-S, Gal4-NCOR/VP16-NR2E3. Photoreceptor-specific nuclear receptor (Homo sapiens), Q9Y5X4. luciferase. inhibition of corepressor binding, % at 3.98 µM. 360,000 compounds, 0.35% hits;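 active = inhibition above the mean of all tested compounds plus 3 SD, cut at about 70% in these data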;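 note: higher means lower luciferase signal from less NR2E3 corepressor binding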
GalR3 conf – GalR3 antagonist hit confirmation, cell-based, fluorescence, triplicate; inhibition, % at 3 µM; shares compounds with GalR3 antagonist; 1,600 compounds, 59% hits; HEK293 GalR3 CNG cAMP biosensor, membrane potential fluorescence; galR3 fused to GalR1 carboxy tail; challenged with forskolin and galanin at EC90;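 active = inhibition above the primary screen's cutoff, the mean inhibition of all screened compounds plus 3 SD, cut at about 13% in these data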
CNG parental – nonspecific cAMP agonists in parental HEK-CNG cells, counter-screen for GalR3 antagonist project, cell-based, fluorescence, high throughput. shares compounds with GalR3 antagonist. HEK293-CNG parental cells, cAMP membrane potential fluorescence; normalised: DMSO wells 0%, forskolin wells 100%. activation, % at 3 µM. 1,600 compounds, 10% hits. AID 652268, 2013; in the data active = activation above about 1.3%
A number is an active result; - = inactive; ? = inconclusive; . = no result shown.

SMILES	NR2E3 ag-1	HIV Env fusion	V-ATPase pHluor	GalR3 antagonist	GAA850 FXN act	NR2E3 ag-2	GalR3 conf	CNG parental
O=C(C[C@@H]1C=C[C@@H](NC(=O)Nc2cc(F)ccc2F)[C@H](CO)O1)Nc1ccccc1	.	-	.	.	.	.	.	.
CN1CCN(C(=S)C(=O)Nc2ccc(Br)cc2)CC1	-	-	-	40	-	-	-	-
COc1ccc(CN(C)C[C@@H]2OCCCC[C@@H](C)Oc3ccc(NS(=O)(=O)c4c(C)noc4C)cc3C(=O)N([C@H](C)CO)C[C@@H]2C)cc1	.	-	.	.	.	.	.	.
O=C(Nc1ccc(OCc2ccccc2)cc1)Nc1ccccc1C(=O)NCCCN1CCOCC1	-	-	-	17	-	-	-	-
COc1ccc(CN2CCC(CO)(Cc3cccc(C(F)(F)F)c3)CC2)cc1Cn1cccn1	-	-	-	16	-	-	-	3.9
COc1ccc(C(=S)N2CCNCC2)cc1	-	-	-	-	-	-	.	.
C=C1C(=O)C23CCC4C(C)(C(=O)OC)CCCC4(C)C2CCC1(O)C3 (stereo not given)	.	-	-	37	-	-	48	1.6
CC1=CC(C)(C)N2C(=O)C(=Nc3ccc(O)cc3)c3cccc1c32	-	-	-	16.1	-	-	-	-
Cn1cnc(S(=O)(=O)N[C@@H]2CC[C@H](CC(=O)N3CCN(c4ccccc4)CC3)O[C@H]2CO)c1	.	-	.	.	.	.	.	.
O=C1CCCC(=NCc2ccco2)C1	-	.	-	-	-	-	.	.
Cn1c(=O)c2c(nc(NCC3CCCO3)n2Cc2ccccc2)n(C)c1=O (stereo not given)	-	.	-	.	-	-	-	-
Cc1noc(C)c1S(=O)(=O)N(C)C[C@@H]1Oc2c(NS(=O)(=O)c3cn(C)cn3)cccc2C(=O)N([C@H](C)CO)C[C@H]1C	.	-	.	.	.	.	.	.
Cc1ccc(/C=N\NC(=O)COc2ccc(C)cc2[N+](=O)[O-])cc1	-	-	-	13	-	-	-	-
c1ccc(Nc2ncnc3sc4c(c23)CCC4)cc1	-	-	.	-	-	-	.	.
N#Cc1nc(N2CCCC2)nc(N2CCCC2)n1	-	?	-	98	-	-	112	-
NNC(=O)CN1C(c2cccc(Cl)c2)=Nc2ccc(Br)cc2C1c1ccccc1 (stereo not given)	-	-	-	-	-	-	.	.
Cc1cc(N2C(=O)C(O)=C(C(=O)c3cccs3)C2c2ccccc2)no1 (stereo not given)	-	-	-	-	-	-	.	.
Cc1cc(C)cc(OCC(O)CN2CCC(CN3C(=O)c4cccc5cccc(c45)C3=O)CC2)c1 (stereo not given)	-	-	-	28	-	-	21	8.2
NS(=O)(=O)c1ccc(CNC(=O)c2csc3c2CCCC3)cc1	-	-	-	27.1	-	-	12.7	-
C[C@H](CO)N1C[C@H](C)[C@H](CN(C)CC2CC2)Oc2cc(C#Cc3ccc(F)cc3)ccc2S1(=O)=O	.	-	.	.	.	.	.	.
O=C(COC(=O)c1cccnc1)Nc1ccc2c(c1)OCO2	-	-	-	14	-	-	-	-
O=C(NCCCl)NNc1c(Cl)cc(Cl)cc1Cl	-	-	-	26	-	-	13	-
COc1ccc2[nH]c3c(c2c1)CCN1C(=O)N([C@@H](C)C(=O)NCCc2ccc(OC)c(OC)c2)C(=O)[C@]31C	-	.	-	26	-	-	-	-
N#C[C@@H]1[C@H](c2ccc(C#CC3CCCC3)cc2)[C@H](CO)N1S(=O)(=O)c1ccccc1	.	-	.	.	.	.	.	.
Cc1onc(-c2ccccc2Cl)c1C(=O)NNC(=O)c1cccc(F)c1	-	-	-	13.0	-	-	15.5	-
SMILES	NR2E3 ag-1	HIV Env fusion	V-ATPase pHluor	GalR3 antagonist	GAA850 FXN act	NR2E3 ag-2	GalR3 conf	CNG parental
CC(=O)Nc1ccc2c(c1)C(=O)N(C)[C@@H]1CC[C@@H](CC(=O)NCC3CCCCC3)O[C@H]1CO2	.	-	.	.	.	.	.	.
CCOc1cc(C2NC(=O)NC(C)=C2C(=O)OCc2ccccc2)ccc1O (stereo not given)	-	.	-	13.5	-	-	15.2	-
CNC[C@@H]1Oc2cc(C#CCOC)ccc2S(=O)(=O)N([C@@H](C)CO)C[C@@H]1C	.	-	.	.	.	.	.	.
COc1ccccc1Nc1ccc(NC(=O)c2cccc([N+](=O)[O-])c2C)cc1	-	?	-	14	-	-	-	-
Cc1cccc([C@@H]2[C@@H]3C(=O)N(Cc4ccccc4)C(=O)[C@@H]3[C@]3(Cc4ccc(Cl)cc4)C(=O)N(c4ccc(Br)cc4)C(=O)N23)c1	-	-	-	-	-	-	.	.
COc1cc2c3c(c1)C(C)CC(C)(C)N3C(=O)C2=O (stereo not given)	-	60	-	22	-	-	23	-
COc1ccc2c3c(n(C)c2c1)[C@@H](CO)N(Cc1ccccc1)CC31CCN(C(=O)Nc2cccc(F)c2)CC1	.	-	.	.	.	.	.	.
Cc1cc(NC(=O)/C=C/c2ccccc2)c(C(C)C)cc1O	-	-	-	19	-	-	23	-
CCOC(=O)c1cnc(-n2nc(C)cc2C)nc1Nc1ccc(OC)cc1	-	-	-	-	-	-	.	.
COc1ccc(/C=N/Nc2nnc(C)n2N)cc1OC	-	-	-	-	-	-	.	.
CCOC(=O)Cc1csc(NC(=O)c2cc(=O)c3ccccc3o2)n1	-	-	-	92	-	-	90	-
COc1ccc(S(=O)(=O)NCc2ccccn2)cc1	-	-	-	15	-	-	20	-
CCc1cc2c3c(c1)C(C)CC(C)(C)N3C(=O)/C2=C1\SC(=O)NC1=O (stereo not given)	-	-	-	-	-	-	.	.
Cn1c(=O)c2c(nc(NCCCN3CCOCC3)n2Cc2ccc(Cl)cc2)n(C)c1=O	-	-	-	14	-	-	15	-
Cc1cc2c(c(=O)o1)[C@@]1(C(=O)N(C)c3ccc([N+](=O)[O-])cc31)C1=C(CCCC1=O)O2	.	-	.	-	.	.	.	.
Cc1ccc(NC(=O)CNc2ccc(Cl)c(Cl)c2)cc1S(=O)(=O)N(C)C	-	-	-	45	-	-	90	-

Assay outcomes as filed in PubChem BioAssay.
